Assay results taken from ChEMBL document CHEMBL4402563, “Preclinical Optimization of gp120 Entry Antagonists as anti-HIV-1 Agents with Improved Cytotoxicity and ADME Properties through Rational Design, Synthesis, and Antiviral Evaluation” (J Med Chem, 2020).

Key:
[1] = Cytotoxicity against dog Cf2Th-CCR5 cells infected with CD4-dependent pseudovirus HIV1 ADA incubated for 48 hrs by MTS assay
[2] = test system: Human immunodeficiency virus 1; assay: Antiviral activity against HIV1-ADA infected in human MOLT4 cells assessed as inhibition in cell to cell HIV1 transmission to human TZM-bl acceptor cells incubated for 24 hrs by luciferase based assay; assay type: functional, organism-based; details: Human immunodeficiency virus 1, 24 h
[3] = test system: Human immunodeficiency virus 1; assay: Antiviral activity against HIV1-3B infected in human H9 cells assessed as inhibition in cell to cell HIV1 transmission to human TZM-bl acceptor cells incubated for 24 hrs by luciferase based assay; assay type: functional, organism-based; details: Human immunodeficiency virus 1, 3B
[4] = test system: Human immunodeficiency virus 1; assay: Antiviral activity against HIV1 HXB2 infected in human TZM-bl cells preincubated for 30 min followed by viral infection and measured after 3 days by luciferase based assay; assay type: functional, organism-based; details: Human immunodeficiency virus 1, M:B_HXB2R
Summary of the method: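 Single-cycle pseudovirus carrying HXB2 Env (CXCR4-tropic), made in HEK293T by co-transfecting an Env-deleted backbone (pSG3Δenv or pNL4-3.Luc.R-E-) with an Env plasmid. TZM-bl cells were seeded at 1 × 10^4/well and grown overnight. Virus was pretreated with graded compound concentrations, then added. Cells were washed and lysed, and IC50 was taken from percent inhibition.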

TZM = assay: Cytotoxicity against human TZM-bl cells incubated for 3 days by MTS assay; assay type: cell-based; details: 72 h
[5] = test system: Human immunodeficiency virus 1; assay: microbe, parasite or virus in culture; details: Human immunodeficiency virus 1, subtypeA
[6] = test system: Human immunodeficiency virus 1; assay: microbe, parasite or virus in culture; details: Human immunodeficiency virus 1, subtypeA; remark: listed apart in the source

Row | SMILES | IC50 [4] [µM] | CC50 (TZM) [µM] | other results
1 | CC1(C)CC(NC(=O)C(=O)Nc2ccc(Cl)cc2)CC(C)(C)N1 |  |  | Activity [1]: Non-Toxic
2 | COc1cnc(-n2cnc(C)n2)c2[nH]cc(C(=O)C(=O)N3CCN(C(=O)c4ccccc4)CC3)c12 | < 0.001 |  | IC50 [2]: 0.2 µM; IC50 [3]: 0.02 µM
3 | NC[C@@H](NC(=O)c1ccc(-c2ccc(C(F)(F)F)cn2)[nH]1)c1ncc(CO)s1 | 0.96 | > 122 | 
4 | CC(C)(N)[C@H](NC(=O)c1ccc(-c2ccc(C(F)(F)F)cn2)[nH]1)c1nc(CO)cs1 | 0.58 | 59 | 
5 | NC[C@H](NC(=O)c1ccc(-c2ccc(Cl)cn2)[nH]1)c1ncc(CO)s1 | 2.7 | 142 | 
6 | NC[C@@H](NC(=O)c1ccc(-c2ccc(C(F)(F)F)nc2)[nH]1)c1nc(CO)cs1 | 12.7 |  | 
7 | Cc1cc(-c2ccc(C(F)(F)F)cn2)[nH]c1C(=O)N[C@H](c1ncc(CO)s1)C(C)(C)N | 0.43 | 37.5 | 
8 | NC[C@@H](NC(=O)c1ccc(-c2ccc(F)cn2)[nH]1)c1nc(CO)cs1 | > 11 |  | 
9 | COc1cc(-c2ccc(C(=O)N[C@@H](CN)c3nc(CO)cs3)[nH]2)ccn1 | > 11 | > 133 | 
10 | Cc1cc(-c2ccc(Cl)cn2)[nH]c1C(=O)N[C@@H](CN)c1ncc(CO)s1 | 2.4 | 95 | 
11 | NC[C@@H](NC(=O)c1ccc(-c2ccc(C(F)(F)F)cn2)[nH]1)c1nc(CO)cs1 | 0.59 | 94.3 | 
12 | Cc1ccc(-c2ccc(C(=O)N[C@H](CN)c3nc(CO)cs3)[nH]2)nc1 | 9.6 |  | 
13 | NC[C@H](NC(=O)c1ccc(-c2ccc(C(F)(F)F)cn2)[nH]1)c1nc(C(O)CO)cs1 (stereo partly specified) | 3.8 | > 113 | 
14 | NC[C@@H](NC(=O)c1ccc(-c2ccc(C(F)(F)F)cn2)[nH]1)c1nc(CCCO)cs1 | 2.3 | > 114 | 
15 | Cc1cc(-c2ccc(C(F)(F)F)cn2)[nH]c1C(=O)N[C@H](CN)c1nc(CO)cs1 |  |  | Activity [1]: Non-Toxic
16 | NC[C@H](NC(=O)c1ccc(-c2ccc(Cl)nc2)[nH]1)c1nc(CO)cs1 | > 11 | > 132 | 
17 | Cc1cc(-c2ccc(C(F)(F)F)cn2)[nH]c1C(=O)N[C@@H](c1ncc(CO)s1)C(C)(C)N | 0.6 | 35.3 | 
18 | Cc1cc(-c2ccc(C(F)(F)F)cn2)[nH]c1C(=O)N[C@@H](CN)c1nc(CO)cs1 |  | 85 | 
19 | NC[C@@H](NC(=O)c1ccc(-c2ccc(Cl)cn2)[nH]1)c1nc(CO)cs1 | 5 | > 132 | 
20 | Cc1cc(-c2ccc(C(F)(F)F)cn2)[nH]c1C(=O)N[C@H](CN)c1ncc(CO)s1 |  | 92.8 | 
21 | NC[C@H](NC(=O)c1ccc(-c2ncc(Cl)cn2)[nH]1)c1nc(CO)cs1 | > 15.8 | > 66 | 
22 | NC[C@H](NC(=O)c1ccc(-c2ccc(C(F)(F)F)cn2)[nH]1)c1ncc(C(O)CO)s1 (stereo partly specified) | 5.9 | > 113 | 
23 | CC(C)(N)[C@H](NC(=O)c1ccc(-c2ccc(C(F)(F)F)cn2)[nH]1)c1ncc(CO)s1 | 0.5 | 42.4 | 
24 | NC[C@@H](NC(=O)c1ccc(-c2ccc(C(F)(F)F)nn2)[nH]1)c1nc(CO)cs1 | > 12 | > 73 | 
25 | Cc1cc(-c2ccc(Cl)cn2)[nH]c1C(=O)N[C@H](CN)c1ncc(CO)s1 | 1.2 | 98.3 | 

Row | SMILES | IC50 [4] [µM] | CC50 (TZM) [µM] | other results
26 | CC(C)(N)[C@@H](NC(=O)c1ccc(-c2ccc(C(F)(F)F)cn2)[nH]1)c1nc(CO)cs1 | 1.7 | 61 | 
27 | NC[C@H](NC(=O)c1ccc(-c2ccc(C(F)(F)F)cn2)[nH]1)c1nccs1 | 1.2 | 93.6 | 
28 | NC[C@@H](NC(=O)c1ccc(-c2ccc(C(F)(F)F)cn2)[nH]1)c1nc(CCO)cs1 | 1.7 | 100 | 
29 | NC[C@@H](NC(=O)c1ccc(-c2ccc(C(F)(F)F)cn2)[nH]1)c1nccs1 | 2 | 89.3 | 
30 | NC[C@@H](NC(=O)c1ccc(-c2ncc(Cl)cn2)[nH]1)c1nc(CO)cs1 | > 15.8 |  | 
31 | NC[C@H](NC(=O)c1ccc(-c2ccc(F)cn2)[nH]1)c1nc(CO)cs1 | > 11 | > 138 | 
32 | NC[C@@H](NC(=O)c1ccc(-c2ccc(C(F)(F)F)cc2)[nH]1)c1ncc(CO)s1 |  | 42.4 | IC50 [5]: 0.7 µM; IC50 [6]: 0.8 µM
33 | COc1cc(-c2ccc(C(=O)N[C@H](CN)c3nc(CO)cs3)[nH]2)ccn1 | > 11 |  | 
34 | NC[C@H](NC(=O)c1ccc(-c2ccc(Cl)cn2)[nH]1)c1nc(CO)cs1 | 1.7 |  | 
35 | NC[C@H](NC(=O)c1ccc(-c2ccc(C(F)(F)F)cn2)[nH]1)c1nc(CO)c(CO)s1 | > 13 |  | 
36 | CC(C)(N)[C@@H](NC(=O)c1ccc(-c2ccc(C(F)(F)F)cn2)[nH]1)c1ncc(CO)s1 | 0.52 | 74 | 
37 | NC[C@@H](NC(=O)c1ccc(-c2ccc(Cl)cn2)[nH]1)c1ncc(CO)s1 | 0.85 | 144 | 
38 | Cc1ccc(-c2ccc(C(=O)N[C@@H](CN)c3nc(CO)cs3)[nH]2)nc1 | > 11 | > 140 | 
39 | NC[C@@H](NC(=O)c1ccc(-c2ccc(C(F)(F)F)cn2)[nH]1)c1ncc(C(O)CO)s1 (stereo partly specified) | 2.1 |  | 
40 | NC[C@H](NC(=O)c1ccc(-c2ccc(C(F)(F)F)cn2)[nH]1)c1nc(CO)cs1 | 0.3 | 77.9 | 
41 | NC[C@@H](NC(=O)c1ccc(-c2ccc(C(F)(F)F)cn2)[nH]1)c1nc(CO)c(CO)s1 | 1.8 | > 113 | 
42 | NC[C@H](NC(=O)c1ccc(-c2ccc(C(F)(F)F)cn2)[nH]1)c1ncc(CO)s1 | 1.2 |  | 
43 | NC[C@H](NC(=O)c1ccc(-c2ccc(C(F)(F)F)cn2)[nH]1)c1nc(CCCO)cs1 | 0.89 | 81.2 | 
44 | NC[C@H](NC(=O)c1ccc(-c2ccc(C(F)(F)F)nc2)[nH]1)c1nc(CO)cs1 | 11.9 | > 122 | 
45 | NC[C@H](NC(=O)c1ccc(-c2ccc(C(F)(F)F)nn2)[nH]1)c1nc(CO)cs1 | > 12 |  | 
46 | NC[C@H](NC(=O)c1ccc(-c2ccc(C(F)(F)F)cn2)[nH]1)c1nc(CCO)cs1 | 0.76 | 91 | 
47 | NC[C@@H](NC(=O)c1ccc(-c2ccc(C(F)(F)F)cn2)[nH]1)c1nc(C(O)CO)cs1 (stereo partly specified) | 5.2 |  | 
48 | NC[C@@H](NC(=O)c1ccc(-c2ccc(Cl)nc2)[nH]1)c1nc(CO)cs1 | > 11 |  | 
49 | CC(CN)(NC(=O)c1ccc(-c2ccc(C(F)(F)F)cn2)[nH]1)c1nc(CO)cs1 (racemic) | 5.1 | > 70.5 | 
50 | Cc1cc(-c2ccc(C(F)(F)F)cn2)[nH]c1C(=O)NC(C)(CN)c1nc(CO)cs1 (racemic) | 2.6 | > 68.3 | 
